# Compound activity deposited in PubChem by several laboratories.
# Rows were chosen to be rich in hits. Some 4.3% of all compounds tested hit in one or more screens of this group.
# TAAR1 ag – agonists of human TAAR1 | Q96RJ0 | CHO RD-HGA16 TAAR1, Fluo-8 calcium fluorescence; vehicle wells 0%, saturating PEA agonist 100% | activation, % at 3 µM | 0.99% of 360,000 active | AID 624467;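 active means activation above the mean activation of all test compounds in the run plus 3 SD, cut at about 38% in these data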
#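 System: CHO-derived RD-HGA16 cells with stable Gα16 and human TAAR1 / Times: 17-24 h plating, Fluo-8 75 min 37 °C, 30 min RT / Technique: calcium-sensitive Fluo-8 signal, excitation 470-495, emission 515-575 nm / Measure: % activation relative to PEA EC100 response / Benchmarks: DMSO and PEA EC100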
# MC4R antagonist – blocks human MC4R cAMP signaling | MC4R-expressing cells, MTII-stimulated cAMP, LANCE TR-FRET | inhibition, % at 6.5 µM | 0.48% of 360,000 active;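 active means inhibition above its plate's cutoff, the mean of tested wells on that plate plus 3 SD, cut at about 29% in these data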;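 further: 0% = Melanotan II alone and 100% = Melanotan II plus saturating MCL0020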
#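 Assay system: human MC4R-expressing U2OS cells; reagent: Melanotan II stimulation of cells; dosing: 6.5 µM single dose; timing: compound 30 min, challenge 1 h, detection 1 h; signal: TR-FRET cAMP assay; replicates: one well per compound, no replicates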
# MC4R ag barr – agonists of human melanocortin 4 receptor (MC4R) beta-arrestin. AID 540308. 0.98% of 360,000 active. P32245. U2OS MC4R beta-arrestin complementation, luminescence; percent of melanotan II response, DMSO zero. activation, % at 8.9 µM;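 active means activation above a per-plate cutoff, the mean activation of sample wells on that plate plus 3 SD, cut at about 8% in these data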
# B2AR ag – activates human beta-2 adrenergic receptor causing internalization; Am2.2-beta2AR cells, FAP receptor internalization, flow cytometry; response, % (test concentration not listed); 0.43% of 340,000 active; AID 504454;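 active means response above a set limit, near 3 SD of response in nonfluorescent compounds, cut at about 42% in these data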
# HTR2A ag – agonists of mouse serotonin 5-HT2A receptor (HTR2A) | P35363 | CHO-K1 mHTR2A beta-arrestin complementation, luminescence; percent of 30 µM serotonin response | activation, % at 7.6 µM | 0.66% of 360,000 active | AID 624169;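 active means activation above a run cutoff, the mean activation of all tested compounds plus 3 SD, cut at about 14% in these data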;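 further: 0% = plate median of compound wells and 100% = 30 µM serotonin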
# Target sequence (P35363 whole entry, looked up): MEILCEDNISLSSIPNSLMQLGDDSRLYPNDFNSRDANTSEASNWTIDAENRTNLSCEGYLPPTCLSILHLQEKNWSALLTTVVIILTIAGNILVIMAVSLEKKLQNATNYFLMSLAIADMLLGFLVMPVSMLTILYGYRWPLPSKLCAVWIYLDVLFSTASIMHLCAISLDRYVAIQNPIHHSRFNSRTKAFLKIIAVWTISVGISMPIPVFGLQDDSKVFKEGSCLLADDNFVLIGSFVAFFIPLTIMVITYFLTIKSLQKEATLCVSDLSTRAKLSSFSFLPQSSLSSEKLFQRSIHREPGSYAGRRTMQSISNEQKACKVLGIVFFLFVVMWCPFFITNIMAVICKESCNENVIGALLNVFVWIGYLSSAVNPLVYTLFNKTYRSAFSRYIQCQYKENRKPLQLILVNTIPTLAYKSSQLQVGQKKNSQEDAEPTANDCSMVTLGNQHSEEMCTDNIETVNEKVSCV
# TAAR1 antagonist – antagonists of human TAAR1; Q96RJ0; CHO RD-HGA16 TAAR1, Fluo-8 calcium fluorescence, antagonist; inhibition, % at 3 µM; 1.5% of 360,000 active; AID 624466;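 active means inhibition above a per-plate cutoff, the mean inhibition of test compounds on that plate plus 3 SD, cut at about 49% in these data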;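 further: 0% = DMSO plus EC80 beta-PEA response and 100% = DMSO alone without agonist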
#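 Material: CHO RD-HGA16 cells bearing hTAAR1; compound dosing: one-point dosing, 3 µM nominal final; schedule: dye loading 75 min at 37 °C, then 30 min room temperature; measured by: calcium fluorescence with Fluo-8; control set: vehicle and agonist controls; replication: n of 1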
# U2OS cAMP counter – nonselective cAMP signaling inhibitor, MC4R antagonist counter-screen. shares compounds with MC4R antagonist. parental U2OS, forskolin cAMP, LANCE TR-FRET. inhibition, % at 6.5 µM. 26% of 1,600 active. AID 602193;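 active means mean inhibition over triplicates above the low-control well mean plus 3 SD, set per campaign, cut at about 13% in these data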;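 further: signal is single emission at 671 nm which falls as cellular cAMP rises; 0% = forskolin-stimulated wells and 100% = buffer without forskolin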
# MC4R antag conf – human MC4R cAMP antagonism confirmation | shares compounds with MC4R antagonist | MC4R-expressing cells, MTII-stimulated cAMP, TR-FRET | inhibition, % at 6.5 µM | 27% of 1,600 active | AID 602195; in the data active means inhibition above about 29%;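 further: 0% = agonist stimulated wells alone and 100% = agonist stimulated wells plus saturating reference antagonist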
# Active calls of the source: *; x = no result shown; ! = not confirmed by another sample.
SMILES,TAAR1 ag,MC4R antagonist,MC4R ag barr,B2AR ag,HTR2A ag,TAAR1 antagonist,U2OS cAMP counter,MC4R antag conf
N=c1c2c(ncn1Cc1ccco1)Oc1cc(O)ccc1C2c1ccccc1 (centres undefined),0.1,33.1*,-0.3,5.2,-6.2,-14.1,-0.5,-1.1
O=C(CSc1nccc(=O)[nH]1)Nc1ccccc1Sc1ccccc1,2.2,31.2*,0.8,-0.2,-3.8,8.0,-0.2,-11.8
c1csc(-c2cc(N3CCCCC3)c3ccccc3n2)c1,16.3,7.0,4.3,-2.8,4.2,-10.4,x,x
COC(=O)c1c(NC(=O)COC(=O)c2ccc(O)cc2)sc2c1CCCCC2,1.1,29.6*,2.5,0.3,-5.6,-6.3,-1.1,5.7
O=C(/C=C(\Nc1cc(Cl)c(F)c(Cl)c1)c1ccccc1)c1ccccc1,6.8,x,x,x,x,-14.8,x,x
COc1ccc(/C=C(\C#N)C(=O)Nc2cccc3ncccc23)cc1OC,2.5,30.7*,-0.7,4.0,5.3,-8.5,-2.5,3.2
CC(=O)Nc1ccc2[nH]ccc2c1,0.3,4.9,0.3,1.5,2.2,-0.6,x,x
O=C(Nc1ccccc1Cl)c1ccc(C(=O)Nc2ccccc2Cl)cc1,3.6,5.4,-1.8,-3.0,4.5,-5.7,x,x
COc1cc(C(=O)OC2CCOC2=O)cc(Cl)c1OC (centres undefined),-2.5,30.4*,0.2,10.6,5.3,2.1,16.4*,30.1*
CCc1nc2c(OCC(=O)C(C)(C)C)cccn2c1N(C)C(=O)COc1ccccc1,6.4,-0.7,-0.8,x,2.1,-20.6,x,x
O=C(CSc1nncn1-c1cccnc1)Nc1cccc(C(F)(F)F)c1,-3.9,5.2,-2.3,-12.5,3.7,4.8,x,x
NS(=O)(=O)c1cccc(NC(=O)c2cccc3c(Br)cccc23)c1,5.2,42.7*,0.6,-4.4,-5.3,11.2,3.2,7.3
CCCOc1ccc(-c2c(C(=O)N/N=C/c3ccccc3)nnn2-c2nonc2N)cc1,0.3,30.4*,0.1,-7.9,-5.2,-45.7,6.0,10.4
O=C(Nc1cnn(Cc2ccc(Cl)cc2Cl)c1)c1noc2c1CCCC2,24.7,4.4,2.8,-10.7,1.1,15.3,x,x
CC1=Nc2ccc(C)cc2/C1=C/c1c(N)n2c(S(=O)(=O)C(C)C)nsc2nc1=O,6.5,33.0*,-0.4,12.6,-3.7,21.2,3.1,6.0
S=C(NC1CC1)NC1CCCc2ccccc21 (centres undefined),11.2,28.5*,3.2,13.5,0.9,-3.9,5.5,3.7
O=C(O)c1cccc2c1C(=O)c1ccc(N3CCN(Cc4ccc5c(c4)OCO5)CC3)cc1S2(=O)=O,0.5,32.9*,1.8,x,0.5,-12.9,-0.9,-4.3
O=C(NCCc1ccc2c(c1)OCO2)Oc1ccccc1,17.9,x,x,x,4.0,3.5,x,x
CC(C)(C)C(=O)COC(=O)CNC(=O)c1ccc(Oc2ccccc2)cc1,4.1,28.6*,-1.1,-11.3,-1.6,7.7,12.8,21.0
c1ccc(-c2nnc(-c3ccccc3)o2)cc1,4.0,-0.5,-1.3,-5.6,-3.6,-5.5,x,x
COC(=O)c1sc(N2C(=O)C(O)=C(C(=O)c3ccc(C)o3)C2c2ccc(OC)c(OC)c2)nc1C (centres undefined),-0.3,187.9*,-2.8,3.0,-2.4,-43.0,-0.1,-16.4
CC(C)C[C@H](N)c1nnc(S(=O)(=O)Cc2ccc(F)cc2)o1,x,43.3*,-4.0,0.0,-3.7,x,22.8*,35.9*
N#C/C(=C\c1ccc(OC(F)F)cc1)C(=O)N1CCCCC1,1.6,31.7*,-0.4,28.0,-1.1,-9.7,-4.2,-5.6
CC(C)Cc1ccc(-c2cc3nc(NCCc4ccc(S(N)(=O)=O)cc4)ccn3n2)cc1,23.1,28.8*,4.7,x,-11.9,67.3*,4.8,3.0
COC(=O)c1ccc(CNC(=O)Cn2cnc3c(SC)nc(N)nc32)cc1,3.1,1.5,-1.6,0.1,3.9,-2.9,x,x
SMILES,TAAR1 ag,MC4R antagonist,MC4R ag barr,B2AR ag,HTR2A ag,TAAR1 antagonist,U2OS cAMP counter,MC4R antag conf
C[C@@]12C(=O)N(Cc3ccccc3)CC(=O)N1[C@H]1c3ccccc3OC[C@@H]1[C@@H]2c1ccccc1,8.3,29.5*,1.3,-7.0,-3.7,5.4,0.0,3.6
COc1ccc(NC(=O)Cc2ccc(Cl)c(Cl)c2)cn1,0.7,2.9,1.2,1.4,5.8,12.1,x,x
Cc1cccc(C)c1NC(=O)c1nc(S(=O)(=O)Cc2ccccc2)ncc1Cl,0.6,-0.8,-5.7,28.0,-9.3,5.9,x,x
CCC(OC(=O)CNS(=O)(=O)c1ccccc1)C(=O)c1ccccc1 (centres undefined),1.4,37.3*,0.3,9.2,-17.0,-3.6,16.7*,30.7*
Cc1cc(=O)[nH]c(N/N=C/c2ccccc2Cl)n1,4.3,3.9,-0.9,20.2,0.8,-10.6,x,x
CCC(C)Sc1ccc(-c2nc3ccc(C)cn3c2NCc2ccccc2)cc1OC (centres undefined),x,35.2*,-0.8,28.8,-15.0,x,18.3*,43.8*
CC(C)(C)CC(=O)Nc1nnc(C(F)(F)F)s1,2.8,4.3,-1.2,-3.0,3.3,-5.8,x,x
CCCCn1nnnc1C(c1cc2ccccc2o1)N1CCN(c2cc(C)nc3ccccc23)CC1 (centres undefined),1.2,x,x,x,12.6,-19.4,x,x
CCN(C[C@H]1N[C@@](Cc2ccccc2)(C(=O)OC)[C@H]2C(=O)N(Cc3ccccc3)C(=O)[C@@H]12)S(=O)(=O)c1ccc(C(F)(F)F)cc1,0.2,37.5*,2.5,-8.5,-2.5,-2.7,0.8,1.1
CS(=O)(=O)c1ccc(C(=O)OCC(=O)NC23CC4CC(CC(C4)C2)C3)cc1[N+](=O)[O-],10.0,50.0*,-4.3,40.6,3.3,21.2,3.6,62.3*
